Reference: paper PMC9524580 (Neuropharmacology, 2022)
Entries after “also recorded” stand apart in the source; their conditions may differ.

How the values were obtained:
[1] = molecular target: high sensitivity (HS) α4(2)β2(3) nAChR (Homo sapiens, UniProt P17787+P43681); type: cell-based; conditions: for Effect on ACh-evoked peak-current responses of HS α4β2 receptors: 100 μM compound co-applied with control ACh (10 μM)
[2] = molecular target: low sensitivity (LS) α4(3)β2(2) nAChR (Homo sapiens, UniProt P17787+P43681); assay: Two-electrode voltage clamp of Xenopus oocytes expressing LS α4β2 nAChR; type: cell-based; conditions: for Effect on ACh-evoked peak-current responses of LS α4β2 receptors: 100 μM compound co-applied with control ACh (100 μM)
low sensitivity (LS) α4(3)β2(2) nAChR, sequence (P17787 26-502): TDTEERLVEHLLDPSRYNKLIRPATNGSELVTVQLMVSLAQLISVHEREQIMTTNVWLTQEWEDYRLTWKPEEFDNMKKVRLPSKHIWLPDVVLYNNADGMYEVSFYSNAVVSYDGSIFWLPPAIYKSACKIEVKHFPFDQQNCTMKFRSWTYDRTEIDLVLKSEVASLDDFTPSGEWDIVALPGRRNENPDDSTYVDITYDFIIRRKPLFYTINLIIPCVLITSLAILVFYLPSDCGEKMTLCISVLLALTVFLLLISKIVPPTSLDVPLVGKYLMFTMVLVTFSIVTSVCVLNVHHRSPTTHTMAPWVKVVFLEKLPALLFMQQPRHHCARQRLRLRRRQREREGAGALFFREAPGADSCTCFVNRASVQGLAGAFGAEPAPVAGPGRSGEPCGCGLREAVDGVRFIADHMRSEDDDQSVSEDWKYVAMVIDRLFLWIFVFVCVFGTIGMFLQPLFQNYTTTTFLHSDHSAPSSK
low sensitivity (LS) α4(3)β2(2) nAChR, sequence (P43681 29-627 limits assumed): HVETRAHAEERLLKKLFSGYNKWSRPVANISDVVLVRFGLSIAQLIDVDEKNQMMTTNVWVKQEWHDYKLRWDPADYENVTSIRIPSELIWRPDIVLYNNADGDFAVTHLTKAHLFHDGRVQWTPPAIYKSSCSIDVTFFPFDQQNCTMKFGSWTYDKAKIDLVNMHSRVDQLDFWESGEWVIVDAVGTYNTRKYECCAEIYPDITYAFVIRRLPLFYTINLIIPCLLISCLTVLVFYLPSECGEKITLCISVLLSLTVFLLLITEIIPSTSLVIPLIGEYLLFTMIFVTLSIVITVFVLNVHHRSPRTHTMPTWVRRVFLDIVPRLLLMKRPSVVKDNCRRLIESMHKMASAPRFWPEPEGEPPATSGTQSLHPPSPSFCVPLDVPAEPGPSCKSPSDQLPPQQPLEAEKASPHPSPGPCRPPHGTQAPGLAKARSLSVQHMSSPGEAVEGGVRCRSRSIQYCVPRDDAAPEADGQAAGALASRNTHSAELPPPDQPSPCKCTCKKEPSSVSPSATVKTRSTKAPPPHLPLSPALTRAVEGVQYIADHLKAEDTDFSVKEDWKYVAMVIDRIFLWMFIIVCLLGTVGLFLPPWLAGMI
low sensitivity (LS) α4(3)β2(2) nAChR, sequence (P43681 29-627 limits assumed): as above

[3] = molecular target: human α7 nAChR (Homo sapiens, UniProt P36544); assay: Two-electrode voltage clamp of Xenopus oocytes expressing α7 nAChR; type: cell-based; conditions: for α7 net-charge response to compound co-applied with PNU-120596: 100 μM compound + 10 μM PNU-120596, compared to PNU-120596 alone or ACh control
human α7 nAChR, sequence (P36544 23-502): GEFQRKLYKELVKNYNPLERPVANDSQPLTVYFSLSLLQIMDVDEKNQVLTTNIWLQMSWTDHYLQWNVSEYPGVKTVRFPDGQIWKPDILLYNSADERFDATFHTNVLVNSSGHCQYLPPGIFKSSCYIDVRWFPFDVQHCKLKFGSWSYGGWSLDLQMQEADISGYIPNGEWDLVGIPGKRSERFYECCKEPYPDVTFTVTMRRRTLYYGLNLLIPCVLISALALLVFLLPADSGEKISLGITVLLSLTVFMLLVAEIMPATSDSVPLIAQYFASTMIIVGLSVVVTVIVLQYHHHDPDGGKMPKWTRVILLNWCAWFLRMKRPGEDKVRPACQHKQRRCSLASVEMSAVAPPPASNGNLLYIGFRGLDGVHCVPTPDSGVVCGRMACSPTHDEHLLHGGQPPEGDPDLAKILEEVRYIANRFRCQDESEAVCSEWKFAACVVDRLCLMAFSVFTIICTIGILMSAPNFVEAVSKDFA
How it was run: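 Human α7 clone co-injected with human RIC3 in Xenopus oocytes. Oocytes were clamped at −60 mV at 24 °C and perfused at 2 ml/min with Ringer's (115 mM NaCl, 2.5 mM KCl, 1.8 mM CaCl2, 10 mM HEPES, 1 μM atropine, pH 7.2). […] Compound was 100 μM, alone or with 10 μM PAM; n = 6–8 oocytes; ANOVA.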

[4] = molecular target: α4(2)β2(2)α5 nAChR (Homo sapiens, UniProt P17787+P30532+P43681); assay: Two-electrode voltage clamp of Xenopus oocytes expressing α4β2α5 nAChR; type: cell-based; conditions: 100 μM n-MP co-applied with 10 μM ACh
α4(2)β2(2)α5 nAChR, sequence (P17787 26-502): as the sequence (P17787 26-502) above
α4(2)β2(2)α5 nAChR, sequence (P43681 29-627 limits assumed): as the sequence (P43681 29-627 limits assumed) above
α4(2)β2(2)α5 nAChR, sequence (P30532 23-468): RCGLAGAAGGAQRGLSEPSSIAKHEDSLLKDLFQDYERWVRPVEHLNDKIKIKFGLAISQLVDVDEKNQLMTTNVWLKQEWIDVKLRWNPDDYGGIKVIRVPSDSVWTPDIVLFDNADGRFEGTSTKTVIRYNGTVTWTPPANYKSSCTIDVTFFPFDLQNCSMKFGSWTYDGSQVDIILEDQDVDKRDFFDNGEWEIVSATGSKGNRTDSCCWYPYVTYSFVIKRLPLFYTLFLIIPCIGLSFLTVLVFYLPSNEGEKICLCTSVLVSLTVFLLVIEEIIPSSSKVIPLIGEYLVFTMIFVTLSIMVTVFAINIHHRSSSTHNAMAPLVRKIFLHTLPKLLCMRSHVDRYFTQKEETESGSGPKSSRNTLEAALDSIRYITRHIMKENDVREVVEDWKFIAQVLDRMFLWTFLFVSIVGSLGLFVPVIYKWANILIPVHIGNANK
How it was run: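 Human α4(2)β2(2)α5 receptors expressed in Xenopus laevis oocytes. Voltage-clamped at −60 mV and room temperature (24 °C), perfused at 4 ml/min with atropine-containing Ringer's, pH 7.2. […] At least five oocytes; mean ± S.D.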

[5] = molecular target: α3β4 nAChR (Homo sapiens, UniProt P30926+P32297); type: cell-based; conditions: 100 μM n-MP co-applied with 100 μM ACh; alpha:beta RNA 5:1 or 1:5 (either set)
α3β4 nAChR, sequence (P32297 32-505): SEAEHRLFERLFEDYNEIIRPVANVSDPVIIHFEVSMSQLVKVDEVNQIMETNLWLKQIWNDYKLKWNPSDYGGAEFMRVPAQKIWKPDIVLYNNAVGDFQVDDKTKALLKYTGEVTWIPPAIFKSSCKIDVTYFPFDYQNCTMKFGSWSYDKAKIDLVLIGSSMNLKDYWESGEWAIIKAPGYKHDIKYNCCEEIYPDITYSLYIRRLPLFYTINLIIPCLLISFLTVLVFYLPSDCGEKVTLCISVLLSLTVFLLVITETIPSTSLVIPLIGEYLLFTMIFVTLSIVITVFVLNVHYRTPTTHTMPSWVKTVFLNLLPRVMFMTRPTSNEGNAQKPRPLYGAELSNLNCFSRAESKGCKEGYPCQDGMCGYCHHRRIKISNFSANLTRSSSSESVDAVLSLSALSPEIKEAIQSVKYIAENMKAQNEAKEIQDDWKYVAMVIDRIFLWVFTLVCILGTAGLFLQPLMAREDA
α3β4 nAChR, sequence (P30926 22-498): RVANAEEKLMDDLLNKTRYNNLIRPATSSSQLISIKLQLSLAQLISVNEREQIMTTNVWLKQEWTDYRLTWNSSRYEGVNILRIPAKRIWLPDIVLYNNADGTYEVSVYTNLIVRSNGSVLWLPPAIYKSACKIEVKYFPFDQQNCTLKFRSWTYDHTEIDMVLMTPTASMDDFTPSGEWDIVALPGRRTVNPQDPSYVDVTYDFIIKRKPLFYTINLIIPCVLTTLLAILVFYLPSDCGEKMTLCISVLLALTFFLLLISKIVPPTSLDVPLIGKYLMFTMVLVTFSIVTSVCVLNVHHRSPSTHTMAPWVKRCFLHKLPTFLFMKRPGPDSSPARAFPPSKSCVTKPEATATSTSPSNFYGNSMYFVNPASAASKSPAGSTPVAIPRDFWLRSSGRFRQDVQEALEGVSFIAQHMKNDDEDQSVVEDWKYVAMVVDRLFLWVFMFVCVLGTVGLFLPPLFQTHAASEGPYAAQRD
How it was run: (§1)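 Xenopus oocytes were injected with human α3 plus β2 or β4 subunit RNA at alpha:beta ratios of 1:5 or 5:1. Two-electrode voltage clamp at −60 mV, 24 °C, with Ringer's (pH 7.2, 1 μM atropine) at 4 ml/min.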

[6] = molecular target: α3β2 nAChR (Homo sapiens, UniProt P17787+P32297); type: cell-based; conditions: 100 μM n-MP co-applied with 100 μM ACh
α3β2 nAChR, sequence (P32297 32-505): as the sequence (P32297 32-505) above
α3β2 nAChR, sequence (P17787 26-502): as the sequence (P17787 26-502) above
How it was run: as §1

[7] = molecular target: β3α4β2α6β2 nAChR (Homo sapiens, UniProt P17787+P43681+Q05901+Q15825); type: cell-based; conditions: 100 μM n-MP co-applied with 30 μM ACh
β3α4β2α6β2 nAChR, sequence (Q05901 25-458 limits assumed): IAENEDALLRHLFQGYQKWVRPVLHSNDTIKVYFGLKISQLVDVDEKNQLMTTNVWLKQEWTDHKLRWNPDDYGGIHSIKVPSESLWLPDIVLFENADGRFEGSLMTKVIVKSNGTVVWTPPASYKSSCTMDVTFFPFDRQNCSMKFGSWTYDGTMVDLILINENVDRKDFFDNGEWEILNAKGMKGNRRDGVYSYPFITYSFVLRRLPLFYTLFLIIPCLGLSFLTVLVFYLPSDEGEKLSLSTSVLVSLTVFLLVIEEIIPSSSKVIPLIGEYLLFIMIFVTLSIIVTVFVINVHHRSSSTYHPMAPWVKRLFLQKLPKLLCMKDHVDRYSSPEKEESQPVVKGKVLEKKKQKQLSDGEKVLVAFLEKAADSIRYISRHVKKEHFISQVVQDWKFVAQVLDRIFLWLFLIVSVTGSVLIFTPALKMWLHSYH
β3α4β2α6β2 nAChR, sequence (P43681 29-627 limits assumed): as the sequence (P43681 29-627 limits assumed) above
β3α4β2α6β2 nAChR, sequence (P17787 26-502): as the sequence (P17787 26-502) above
β3α4β2α6β2 nAChR, sequence (Q15825 26-494): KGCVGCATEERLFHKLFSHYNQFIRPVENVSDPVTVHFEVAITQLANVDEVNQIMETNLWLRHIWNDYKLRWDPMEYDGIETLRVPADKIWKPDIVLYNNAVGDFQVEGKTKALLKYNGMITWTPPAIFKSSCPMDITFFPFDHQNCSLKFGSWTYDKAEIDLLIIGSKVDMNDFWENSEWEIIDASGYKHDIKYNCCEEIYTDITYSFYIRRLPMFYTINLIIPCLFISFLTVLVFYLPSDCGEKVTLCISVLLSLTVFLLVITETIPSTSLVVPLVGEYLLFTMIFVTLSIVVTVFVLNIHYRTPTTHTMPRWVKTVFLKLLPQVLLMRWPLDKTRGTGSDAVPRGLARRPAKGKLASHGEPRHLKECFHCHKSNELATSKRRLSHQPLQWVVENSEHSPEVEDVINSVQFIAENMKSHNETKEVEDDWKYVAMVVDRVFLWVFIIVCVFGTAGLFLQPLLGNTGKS
β3α4β2α6β2 nAChR, sequence (P17787 26-502): as the sequence (P17787 26-502) above
How it was run: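 Oocytes from female Xenopus laevis expressed human β3α4β2α6β2 from a linked-subunit concatamer. Two-electrode voltage clamp at −60 mV and 24 °C. Bath perfusion at 4 ml/min with Ringer's (115 mM NaCl, 2.5 mM KCl, 1.8 mM CaCl2, 10 mM HEPES, 1 μM atropine, pH 7.2). […] Responses were relative to the mean of the two controls; n = 6, mean ± S.D.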

[8] = inferred from use as biomarker of coffee consumption; ref Bresciani et al., 2020; cited from earlier work

high sensitivity (HS) α4(2)β2(3) nAChR, sequence (P17787 26-502): as above
high sensitivity (HS) α4(2)β2(3) nAChR, sequence (P43681 29-627 limits assumed): as the sequence (P43681 29-627 limits assumed) above
high sensitivity (HS) α4(2)β2(3) nAChR, sequence (P17787 26-502): as the sequence (P17787 26-502) above

Structure (SMILES): CC(=O)OCC[N+](C)(C)C [ACh, Acetylcholine chloride, reference compound]
- Imax, From replicates, Averages ± S.D. [1]: 1.535 ± 0.080
- Imax, From Figure 7 [2]: 2.327 ± 0.395
- Imax, From replicates, Averages ± S.D. [2]: 2.290 ± 0.714

Structure (SMILES): Cn1c(=O)c2c(ncn2C)n(C)c1=O [caffeine, reference compound]
- Effect on ACh-evoked peak-current responses of HS α4β2 receptors [1]: lacks significant nAChR activity
- α7 net-charge response to compound co-applied with PNU-120596 [3]: lacks significant nAChR activity
- Effect on ACh-evoked peak-current responses of LS α4β2 receptors [2]: lacks significant nAChR activity

Structure (SMILES): C[N+](C)(C)CCO [choline]
- EC50 [3]: ~200 µM
- Net charge Imax with PNU-120596 co-application versus applied alone ([3]; 10 μM PNU-120596): roughly 100 fold
- α7 net-charge response to compound co-applied with PNU-120596 [3]: greater than the initial ACh controls

Structure (SMILES): C[N+]1(C)CCCCC1 [dMP, 1,1-dimethylpiperidium]
- Effect on ACh-evoked peak-current responses of HS α4β2 receptors [1]: decreasing the responses of HS receptors; also recorded: strongly inhibited
- α7 net-charge response to compound co-applied with PNU-120596 [3]: large responses
- α7 response to compound applied alone ([3]; 100 μM compound, compared to 60 μM ACh control): comparable to those stimulated by the control application of 60 μM ACh
- Effect on ACh-evoked peak-current responses of LS α4β2 receptors [2]: increasing the responses of LS receptors

Structure (SMILES): C[n+]1ccccc1 [n-MP, 1-methylpyridinium]
- Effect on ACh-evoked peak-current responses of HS α4β2 receptors [1]: decreasing the responses of HS receptors; also recorded: decreasing those of HS receptors
- Mode of action on HS α4β2 ACh-evoked responses ([1]; 100 μM n-MP, ACh competition experiment): competitive antagonist
- Effect of bath-applied n-MP on HS α4β2 ACh responses ([1]; varying bath concentrations, periodic 10 μM ACh applications): concentration-dependent, and only partially reversible, inhibition
- α7 net-charge response to compound co-applied with PNU-120596 [3]: PAM-dependent responses
- Effect on ACh responses of α4β2α5 receptors [4]: antagonist
- Effect on ACh responses of α3β4 receptors [5]: no effect
- Effect on ACh responses of α3β2 receptors with high levels of β2 ([6]; alpha:beta RNA 1:5): no effect
- Effect on ACh responses of α3β2 receptors with high levels of α3 ([6]; alpha:beta RNA 5:1): significant potentiation
- Effect on ACh responses of α6-containing receptors [7]: no significant effect
- Bioavailability [8]: good bioavailability
- Effect on ACh-evoked peak-current responses of LS α4β2 receptors [2]: increasing the responses of LS receptors
- Mode of action on LS α4β2 receptors ([2]; 100 μM n-MP, 10 to 100 μM ACh): working as a PAM at those intermediate concentrations
- LS α4β2 ACh responses after n-MP washout ([2]; 300 μM n-MP bath application): significant increases
- Imax of ACh, From Figure 7 ([2]; LS, ACh co-applied with 100 μM n-MP, relative to 100 μM ACh control): 1.824 ± 0.062
- Effect of bath-applied n-MP on LS α4β2 ACh responses ([2]; varying bath concentrations, periodic 100 μM ACh applications): small concentration-dependent increase
